Test results as given in ChEMBL document CHEMBL1124344, “5-Piperazinylalkyl-2(3H)-oxazolones with neuroleptic activity” (J Med Chem, 1989).

Key:
Rattus norvegicus [1] = assay: Antagonistic activity against apomorphine-induced stereotypy in rats, by administering perorally at a dose of 100 mg/kg; type: functional; settings: route oral
Method in brief: (§1)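 Male rats fasted overnight and given oral doses in arabic gum suspension (10 mL/kg) 1 h, or 1 and 5 h, before challenge. Apomorphine 3 mg/kg iv, with stereotypy observed 20 min later. ED50 is the dose inhibiting stereotypy in 50% of rats, per Janssen's method. Parenthetical entries give the maximal dose and percent activity.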

Mus musculus [2] = assay: Antagonistic activity against amphetamine-induced Hypermobility in mice, by administering perorally at a dose of 100 mg/kg; type: functional; settings: route oral
Method in brief: (§2)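 Male mice in groups of five, fasted overnight, given oral drug in arabic gum suspension (10 mL/kg) 1 or 5 h ahead. Amphetamine 4 mg/kg ip given 30 min after drug. Ten minutes later locomotion is recorded for 15 min in a photocell actophotometer. ED50 is 50% reduction versus control hypermotility, by probit analysis. Parenthetical entries give the maximal dose and percent activity.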

Rattus norvegicus [3] = assay: Activity to evoke catalepsy in rats, by administering perorally at a dose of 100 mg/kg; type: functional; settings: route oral, read-out: Inhibition
Method in brief: (§3)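 Rats fasted overnight and given oral doses in arabic gum suspension (10 mL/kg), 1 h before screening or 1 and 5 h before profile testing. Forelegs placed on a horizontal bar 7 cm high, three times at 5-min intervals. Immobility of at least 15 s counts as catalepsy. ED50 is the dose giving catalepsy in 50% of rats, by probit analysis. Parenthetical entries give the maximal dose and percent activity.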

[4] = Lethal dose in mice (LD50) following i.p. dosing; type: toxicity, organism-based; settings: mouse, in vivo, ip
Method in brief: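 Acute toxicity tested in mice by the intraperitoneal route. LD50 is the dose killing 50% of treated mice, computed by Finney probit analysis; values are approximate.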

Mus musculus [5] = assay: Inhibition of spontaneous motor activity in mice, by administering perorally at a dose of 100 mg/kg; type: functional; settings: route oral
Method in brief: (§4)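 Mice fasted overnight, then dosed orally with compound (weighed as base) suspended in arabic gum, 10 mL/kg, with vehicle controls; 1 h pretreatment for screening tests, 1 or 5 h for others. Groups of five; locomotor activity counted 10 min in photocell activity cage, at least two groups per dose. ED50 = dose giving 50% inhibition versus controls, by probit analysis.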

Mus musculus [6] = assay: Inhibition of spontaneous motor activity in mice, by administering perorally; type: functional; settings: po
Method in brief: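 Mice in groups of five were dosed orally with gum arabic suspensions at 10 mL/kg after an overnight fast, with a vehicle control group. Locomotion was counted for 10 min in a photocell activity cage, in at least two groups per dose. ED50, by probit analysis, is the dose giving 50% inhibition against controls.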

Mus musculus [7] = assay: Inhibition of amphetamine-induced hypermobility in mice following p.o. administration.; type: functional; settings: po
Method in brief: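 Compounds were given orally to male mice (gum arabic suspension, 10 mL/kg, fasted) in groups of five. Amphetamine 4 mg/kg ip followed 30 min later. After another 10 min, motility was recorded for 15 min with a photocell actophotometer. ED50, by probit analysis, is the dose giving 50% reduction against controls.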

Rattus norvegicus [8] = assay: Antagonistic activity against apomorphine-induced stereotypy in rats, by administering perorally; type: functional; settings: po; method in brief: as §1
Rattus norvegicus [9] = assay: Activity to evoke catalepsy in rats, by administering perorally at a dose of 200 mg/kg; type: functional; settings: route oral; method in brief: as §3
Mus musculus [10] = assay: Inhibition of spontaneous motor activity in mice, by administering perorally at a dose of 125 mg/kg; type: functional; settings: route oral; method in brief: as §4
Rattus norvegicus [11] = assay: Activity to evoke catalepsy in rats, by administering perorally at a dose of 150 mg/kg; type: functional; settings: route oral; method in brief: as §3
Rattus norvegicus [12] = assay: Antagonistic activity against apomorphine-induced stereotypy in rats, by administering perorally at a dose of 150 mg/kg; type: functional; settings: route oral; method in brief: as §1
Rattus norvegicus [13] = assay: Antagonistic activity against apomorphine-induced stereotypy in rats, by administering perorally at a dose of 50 mg/kg; type: functional; settings: route oral; method in brief: as §1
Rattus norvegicus [14] = assay: Activity to evoke catalepsy in rats, by administering perorally at a dose of 50 mg/kg; type: functional; settings: route oral; method in brief: as §3
Rattus norvegicus [15] = assay: Activity to evoke catalepsy in rats, by administering perorally; type: functional; settings: po; method in brief: as §3
Rattus norvegicus [16] = assay: Antagonistic activity against apomorphine-induced stereotypy in rats, by administering perorally at a dose of 200 mg/kg; type: functional; settings: route oral; method in brief: as §1
Rattus norvegicus [17] = assay: Activity to evoke catalepsy in rats, by administering perorally at a dose of 70 mg/kg; type: functional; settings: route oral; method in brief: as §3
Rattus norvegicus [18] = assay: Activity to evoke catalepsy in rats, by administering perorally at a dose of 40 mg/kg; type: functional; settings: route oral; method in brief: as §3
Mus musculus [19] = assay: Antagonistic activity against amphetamine-induced Hypermobility in mice, by administering perorally at a dose of 10 mg/kg; type: functional; settings: route oral; method in brief: as §2
Rattus norvegicus [20] = assay: Antagonistic activity against apomorphine-induced stereotypy in rats, by administering perorally at a dose of 40 mg/kg; type: functional; settings: route oral; method in brief: as §1

Row | SMILES | inhibition in vivo at 100 mg/kg (Rattus norvegicus [1]) [%] | inhibition in vivo at 100 mg/kg (Mus musculus [2]) [%] | percent of rats showing catalepsy at 100 mg/kg (Rattus norvegicus [3]) [%] | LD50 [4] [mg/kg] | ED50 (Mus musculus [6]) [mg/kg] | ED50 (Mus musculus [7]) [mg/kg] | other results
1 | Oc1nc(-c2ccc(F)cc2)c(CCN2CCN(c3cc(Cl)c(Cl)c(Cl)c3)CC2)o1 | 0 | 0 | 0 | > 1000 |  |  | inhibition in vivo at 100 mg/kg (Mus musculus [5]): 0%
2 | Oc1nc(-c2ccc(F)cc2)c(CCN2CCN(c3ccc(Cl)cc3)CC2)o1 | 0 | 0 | 0 | > 1000 | 200 |  | 
3 | Oc1nc(-c2ccc(F)cc2)c(CCN2CCN(c3ccccc3Cl)CC2)o1 | 0 |  | 30 | > 1000 | 14.2 | 15 | 
4 | COc1ccc(N2CCN(CCc3oc(O)nc3-c3ccc(F)cc3)CC2)cc1 | 0 | 0 | 0 | > 1000 |  |  | inhibition in vivo at 100 mg/kg (Mus musculus [5]): 33%
5 | O=c1oc(CCN2CCN(c3ccccc3)CC2)c(-c2ccc(F)cc2)n1Cc1ccccc1 |  | 40 |  | 1000 | 51 |  | ED50 (Rattus norvegicus [8]): 200 mg/kg; inhibition in vivo at 200 mg/kg (Rattus norvegicus [9]): 0%
6 | O=c1oc(CCN2CCN(c3ccccc3)CC2)c(-c2ccc(F)cc2)n1-c1ccccc1 | 0 | 0 | 0 | > 1000 |  |  | inhibition in vivo at 125 mg/kg (Mus musculus [10]): 0%
7 | CCCCn1c(-c2ccc(F)cc2)c(CCN2CCN(c3ccccc3)CC2)oc1=O |  |  |  | 750 | 16 | 15.4 | inhibition in vivo at 150 mg/kg (Rattus norvegicus [11]): 0%; inhibition in vivo at 150 mg/kg (Rattus norvegicus [12]): 40%
8 | Cc1cccc(N2CCN(CCc3oc(O)nc3-c3ccc(F)cc3)CC2)c1 |  |  |  | > 1000 | 13.4 | 7.3 | inhibition in vivo at 50 mg/kg (Rattus norvegicus [13]): 0%; inhibition in vivo at 50 mg/kg (Rattus norvegicus [14]): 0%
9 | Oc1nc(-c2ccc(F)cc2)c(CCN2CCN(c3cccc(Cl)c3)CC2)o1 |  |  | 0 | > 1000 | 58.5 | 54.1 | ED50 (Rattus norvegicus [8]): 80 mg/kg
10 | Oc1nc(-c2ccc(F)cc2)c(CCN2CCN(c3ccccc3)CC2)o1 |  |  |  | > 2000 | 3.6 | 5.4 | ED50 (Rattus norvegicus [8]): 47.5 mg/kg; ED50 (Rattus norvegicus [15]): 87 mg/kg
11 | Cc1ccc(-c2nc(O)oc2CCN2CCN(c3ccccc3)CC2)cc1 | 0 |  | 0 | 400 | 6.4 | 2 | 
12 | Oc1nc(-c2ccc(F)cc2)c(CCN2CCN(c3ccccn3)CC2)o1 |  | 0 | 0 | > 1000 | 38 |  | inhibition in vivo at 200 mg/kg (Rattus norvegicus [16]): 30%
13 | CCN(CC)CCn1c(-c2ccc(F)cc2)c(CCN2CCN(c3ccccc3)CC2)oc1=O |  |  |  | 350 | 60 |  | ED50 (Rattus norvegicus [8]): 35 mg/kg; inhibition in vivo at 70 mg/kg (Rattus norvegicus [17]): 0%
14 | Oc1nc(-c2ccc(F)cc2)c(CCCN2CCN(c3ccccc3)CC2)o1 |  |  |  | 170 | 8 |  | inhibition in vivo at 40 mg/kg (Rattus norvegicus [18]): 0%; inhibition in vivo at 10 mg/kg (Mus musculus [19]): 69%; inhibition in vivo at 40 mg/kg (Rattus norvegicus [20]): 0%
15 | CNC(=O)n1c(-c2ccc(F)cc2)c(CCN2CCN(c3ccccc3)CC2)oc1=O |  |  | 0 | 750 | 16.5 | 9.9 | 
